# Laboratory results published in paper PMC10170627 (RSC Chemical Biology, 2023).
# Starred links: 1 amine or outer side, 2 acyl side, 3 side chain; linkers in the order of their positions; H or OH if unused. Positions of bridges follow the written chain, without caps; N, C: chain ends. Non-standard residues stand in square brackets, D forms with d. Residues, ends and D or L forms follow the SMILES beside them. Chains are numbered I, II in the order given. Actinocin(9to1) = Cc1c2oc3c(C)ccc(C(=O)[*:1])c3nc-2c(C(=O)[*:2])c(N)c1=O; NMeV = CN[C@H](C(=O)O)C(C)C; Sar = CNCC(=O)O
# What was measured:
# NPM1 = test: Nucleophosmin; type: cell-based, human; details: A549; 24 h; 5 nM actinomycin D, 5 μM cisplatin, 5 μM compound 1
# NCI 60-cell line panel = NCI 60-cell line panel COMPARE analysis; type: cell-based; details: five-dose data, Standard Agents GI50 library; 48 h
# E. coli DNA gyrase = E. coli DNA gyrase (Escherichia coli, UniProt P0AES4+P0AES6); test: Inhibition of DNA gyrase activity; type: biochemical; details: positive control
# [1] = test system: HeLa parental and XPA knockout cells; test: HeLa parental and XPA knockout cytotoxicity; type: cell-based; details: 72 h
# E. coli BL21(DE3) [2] = test: Bacteria growth inhibition; type: cell-based, Escherichia coli; details: 0-100 μM, 16 h
# Procedure, shortened: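 MIC taken as the lowest test compound concentration at which no bacterial growth was observed.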
# HEL299 = test: Cell cytotoxicity; type: cell-based; details: read-out: IC50 (St. dev.) HEL299; 72 h; triplicate
# Procedure, shortened: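 Healthy lung fibroblasts were treated with each test compound. IC50 is the average of triplicate measurements, reported with standard deviation. Selectivity index is the HEL299 IC50 divided by the A549 IC50.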
# E. coli BL21(DE3) [3] = test: Bacterial cytological profiling; type: cell-based, Escherichia coli
# HL-60 = details: read-out: IC50 (St. dev.) HL-60; ref prior work (footnote d); cited from earlier work
# DU145 spheroids = test: Cytotoxicity in DU145 spheroids; type: cell-based; details: read-out: IC50 (St. dev.) DU145 spheroids; 72 h; triplicate
# Chain of E. coli DNA gyrase (P0AES4 whole entry, one chain of several): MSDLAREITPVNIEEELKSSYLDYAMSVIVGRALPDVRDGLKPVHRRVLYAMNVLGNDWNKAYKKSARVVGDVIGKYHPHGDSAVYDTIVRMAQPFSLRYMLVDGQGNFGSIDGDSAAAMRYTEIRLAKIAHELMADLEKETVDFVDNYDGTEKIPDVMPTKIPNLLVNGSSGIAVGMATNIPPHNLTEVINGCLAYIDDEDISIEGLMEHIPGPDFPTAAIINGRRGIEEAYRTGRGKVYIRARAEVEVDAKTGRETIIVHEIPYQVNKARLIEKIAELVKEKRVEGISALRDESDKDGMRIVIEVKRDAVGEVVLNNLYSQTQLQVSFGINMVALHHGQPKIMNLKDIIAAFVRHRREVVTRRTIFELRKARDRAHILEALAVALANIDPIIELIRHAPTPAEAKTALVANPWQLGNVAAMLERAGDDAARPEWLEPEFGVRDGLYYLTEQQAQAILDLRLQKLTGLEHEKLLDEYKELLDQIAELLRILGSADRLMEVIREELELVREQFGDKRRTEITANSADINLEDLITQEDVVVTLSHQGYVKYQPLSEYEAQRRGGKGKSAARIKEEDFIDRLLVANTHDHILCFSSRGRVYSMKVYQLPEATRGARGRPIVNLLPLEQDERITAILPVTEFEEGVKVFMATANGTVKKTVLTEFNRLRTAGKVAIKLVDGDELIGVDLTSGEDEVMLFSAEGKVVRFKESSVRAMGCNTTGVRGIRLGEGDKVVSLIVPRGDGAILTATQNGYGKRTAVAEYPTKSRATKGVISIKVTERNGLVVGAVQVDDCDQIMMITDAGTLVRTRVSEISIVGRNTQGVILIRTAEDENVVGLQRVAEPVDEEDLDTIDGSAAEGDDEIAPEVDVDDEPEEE
Compound,COMPARE correlation (Pearson correlation coefficient) to compound 2 (NCI 60-cell line panel),bacterial growth inhibition (E. coli BL21(DE3) [2]),other results
"Cc1c2oc3c(C)ccc(C(=O)N[C@@H]4C(=O)N[C@H](C(C)C)C(=O)N5CCC[C@H]5C(=O)N(C)CC(=O)N(C)[C@@H](C(C)C)C(=O)O[C@@H]4C)c3nc-2c(C(=O)N[C@@H]2C(=O)N[C@H](C(C)C)C(=O)N3CCC[C@H]3C(=O)N(C)CC(=O)N(C)[C@@H](C(C)C)C(=O)O[C@@H]2C)c(N)c1=O [Actinomycin D] (I: T[dV]P[Sar][NMeV] / II: T[dV]P[Sar][NMeV]; ester I:1-I:C, II:1-II:C; linker I:N-II:N via Actinocin(9to1))",0.69,,NPM1 distribution phenotype (NPM1): delocalized NPM1 phenotype
N.N.O=C([O-])C1(C(=O)[O-])CCC1.[Pt+2] [Carboplatin],0.12,,
CO[C@@H]1[C@H](O)C[C@@H](O[C@@H]2C[C@H](Oc3cc4cc5c(c(O)c4c(O)c3C)C(=O)[C@@H](O[C@H]3C[C@@H](O[C@H]4C[C@@H](O[C@H]6C[C@](C)(O)[C@@H](OC(C)=O)[C@H](C)O6)[C@H](O)[C@@H](C)O4)[C@H](O)[C@@H](C)O3)[C@H]([C@H](OC)C(=O)[C@@H](O)[C@@H](C)O)C5)O[C@H](C)[C@@H]2OC(C)=O)O[C@@H]1C [Chromomycin A3],0.85,,
O=C(O)c1cn(C2CC2)c2cc(N3CCNCC3)c(F)cc2c1=O [Ciprofloxacin],,,concentration at which the supercoiled form was lost (E. coli DNA gyrase): 0.75 µM
N.N.[Cl][Pt][Cl] [Cisplatin],−0.16,inhibited bacterial growth,"sensitization of XPA knockout versus parental HeLa [1]: 4 fold; NPM1 distribution phenotype (NPM1): Smaller changes in NPM1 distribution; IC50 (HEL299): 3.05 µM; average filament length (E. coli BL21(DE3) [3]; E. coli treated at the MIC, 24 h): 53 μm; IC50 (HL-60): 3.1 µM; IC50 (DU145 spheroids): 5.28 µM"
COc1cccc2c1C(=O)c1c(O)c3c(c(O)c1C2=O)C[C@@](O)(C(=O)CO)C[C@@H]3O[C@H]1C[C@H](N)[C@H](O)[C@H](C)O1 [Doxorubicin],0.55,,
COc1cc([C@@H]2c3cc4c(cc3[C@@H](O[C@@H]3O[C@@H]5CO[C@@H](C)O[C@H]5[C@H](O)[C@H]3O)[C@H]3COC(=O)[C@H]23)OCO4)cc(OC)c1O [Etoposide],0.39,,
CC(=O)O[C@H]1C(=O)[C@@]2(C)[C@H]([C@H](OC(=O)c3ccccc3)[C@]3(O)C[C@H](OC(=O)[C@H](O)[C@@H](NC(=O)c4ccccc4)c4ccccc4)C(C)=C1C3(C)C)[C@]1(OC(C)=O)CO[C@@H]1C[C@@H]2O [Paclitaxel],0.71,inhibited bacterial growth except for paclitaxel,filamentation (E. coli BL21(DE3) [3]; E. coli): no filament formation
CC[C@]1(O)C[C@@H]2CN(CCc3c([nH]c4ccccc34)[C@@](C(=O)OC)(c3cc4c(cc3OC)N(C)[C@H]3[C@@](O)(C(=O)OC)[C@H](OC(C)=O)[C@]5(CC)C=CCN6CC[C@]43[C@@H]65)C2)C1 [Vinblastine],0.64,,
CO[C@H]1/C=C/O[C@@]2(C)Oc3c(C)c(O)c4c(O)c(c(/C=N/N5CCN(C)CC5)c(O)c4c3C2=O)NC(=O)/C(C)=C\C=C\[C@H](C)[C@H](O)[C@@H](C)[C@@H](O)[C@@H](C)[C@H](OC(C)=O)[C@@H]1C [rifampicin],,inhibited bacterial growth,
CN(C)[C@@H]1C(O)=C(C(N)=O)C(=O)[C@@]2(O)C(O)=C3C(=O)c4c(O)cccc4[C@@](C)(O)[C@H]3C[C@@H]12 [tetracycline],,inhibited bacterial growth,
